The EC50 is the midpoint of the concentration-response curve. A high value points to a need for much substance.

Structures are written as SMILES.

For 12 molecules, EC50 results are on record in ChEMBL document CHEMBL1144494, “Synthesis of diverse analogues of Oenostacin and their antibacterial activities” (Bioorg Med Chem, 2007).

Test [1] has as its system Staphylococcus epidermidis. Put plainly: Antibacterial activity against Staphylococcus epidermidis. It is filed as functional, organism-based. The gist of the method: (§1)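 Twofold serial broth dilution in nutrient broth across eight tubes, with broth alone as control. Each tube received 10 µl of diluted log-phase culture at a titre of 10^4 cfu/ml. Incubation at 37 °C, with growth read by turbidity. EC50 values are means of three experiments run in triplicate.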

For test [2], the system named is Staphylococcus aureus. Put plainly: Antibacterial activity against Staphylococcus aureus. It is filed as functional, organism-based. Summed up:
as §1

Turning to `Cc1cc(O)c(C=O)c(O)c1`, the EC50 in test [1] and in test [2] was 1640 nM in each case.

`COc1cc(O)cc(C(=O)O)c1C=O`: the concentration for a half-maximal effect (EC50) is 2550 nM in test [1] and more than 5000 nM in test [2].

Turning to `O=C(O)CCCC(=O)c1ccc(O)c(O)c1O`, the results for the concentration giving a half-maximal response (EC50) in test [1] and in test [2] were 1040 nM and 2080 nM, respectively.

For `COC(=O)c1cc(O)cc(OC)c1C=O`, the EC50 in test [1] is 2380 nM; in test [2], 4760 nM.

On to `O=Cc1c(O)cc(O)cc1C(=O)O`, for which the EC50 was 1370 nM in test [1] and more than 5000 nM in test [2].

Take `O=C(O)/C=C/c1cc(O)c(O)c(O)c1`: the results for the EC50 in test [1] and in test [2] were 630 nM and 1260 nM, respectively.

Consider `CC(=O)c1cc(O)c(O)c(O)c1`, for which the EC50 was 1480 nM in test [1] and 2960 nM in test [2].

As to `O=C(O)c1cc(O)cc(O)c1CO`, the EC50 in test [1] and in test [2] was 670 nM in each case.

`O=C(O)/C=C/c1ccc(O)c(O)c1` [CAFFEIC ACID]: the EC50 in test [1] and in test [2] was 2780 nM each time.

For `COC(=O)CC/C=C/c1c(O)cc(C(=O)O)cc1O` [OENOSTACIN], the EC50 in test [1] and in test [2] was 120 nM each time.

Consider `Cc1cc(O)cc(O)c1` [ORCINOL], for which the EC50 in test [1] and in test [2] was 4030 nM each time.

On to `Oc1cccc(O)c1O` [PYROGALLOL], for which the concentration for a half-maximal effect (EC50) in test [1] is 990 nM; in test [2] it was 490 nM.
